# Laboratory results as given in publication PMC10432884 (Clinical and Translational Science, 2023).
# Entries after “also recorded” stand apart in the source; their conditions may differ. Like-named read-outs stand apart in the source and are kept apart here.
# Legend:
# healthy subjects [1] = assay: MAD phase CNS test battery; assay type: in vivo, human
# healthy subjects [2] = assay: SAD phase CNS test battery; assay type: in vivo, human
# healthy subjects [3] = assay: MAD phase blood pressure; assay type: in vivo, human
# Procedure, shortened: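 Double-blind MAD phase: four cohorts of 10 healthy subjects, randomized 4:1 to oral tablet (2, 5, 10, 15 mg) or placebo q.d. for 14 days after ≥10 h fast. BP and pulse were recorded predose daily and at 1, 2, 4, 6, 12 h on days 1, 2 and 14. Orthostatic BP was taken 24 and 48 h after the last dose. ANCOVA (treatment, time, treatment×time; random subject; predose covariate) gave LSM differences versus placebo with 95% CI.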
# [4] = monkeys, preclinical experiments, cited from earlier work
# [5] = MAD phase pharmacokinetics; assay type: in vivo, human; details: for PTR, GeoMean / PTR, Median: peak-to-trough ratio; for R max, GeoMean / R max, Median: accumulation ratio from C max; for R through, GeoMean / R through, Median: accumulation ratio from C trough; for t 1/2_eff, Median / t 1/2_eff, GeoMean: effective half-life based on accumulation; for AUC: both, human, plasma, oral, 2 mg, AUC τ, GeoMean
# Procedure, shortened: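 MAD phase, 2–15 mg q.d. oral for 14 days. Plasma was sampled predose daily and 15 min–48 h on days 1 and 14. Urine was pooled over 24 h on days 1 and 14. One CSF sample was taken 3 h postdose on day 7 (10 mg cohort). All matrices were assayed by validated LC-MS/MS. Derived: Cmax, Tmax, t1/2, AUCτ, Ctrough, peak-to-trough ratio, accumulation ratios, and CSF/plasma ratio corrected for protein binding. Results reported as geometric means (95% CI) and medians.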
structure (smiles),measurement,setting,value
"Fc1ccccc1Cc1nc(-c2nc(C(F)(F)F)n[nH]2)cn2ccnc12 [zagociguat, 8‐(2‐fluorobenzyl)‐6‐(3‐(trifluoromethyl)‐1H‐1,2,4‐triazol‐5‐yl)imidazo[1,2‐a]pyrazine]","pEEG and CNS tests, differences between placebo and zagociguat groups",healthy subjects [1],No dose‐dependent or consistent statistically significant differences
same,"pEEG and CNS tests, differences between placebo and zagociguat groups",healthy subjects [2],No dose‐dependent or consistent statistically significant differences
same,"Mean DBP, LSMs difference from placebo","healthy subjects [3]; MAD 2 mg q.d., over 14 days, 95% CI: −10.9, −1.3, p = 0.015",−6.1 mmHg
same,"Mean SBP, LSMs difference from placebo","healthy subjects [3]; MAD 2 mg q.d., over 14 days, 95% CI: −11.6, −0.6, p = 0.032",−6.1 mmHg
same,"DBP, maximum difference from placebo","healthy subjects [3]; MAD 5 mg q.d., day 14, 95% CI: −13.0, −2.0, p = 0.009",−7.5 mmHg
same,"Mean DBP, LSMs difference from placebo","healthy subjects [3]; MAD 5 mg q.d., over 14 days, 95% CI: −11.0, −1.4, p = 0.014",−6.2 mmHg
same,SBP or DBP change,healthy subjects [3]; MAD 10 and 15 mg groups,No decreases
same,Reduction in mean diastolic blood pressure,healthy subjects [3]; maximum over dose groups,up to 7.5 mmHg
same,Reduction in mean systolic blood pressure,healthy subjects [3]; maximum over dose groups,up to 6.1 mmHg
same,Geometric mean CSF/free plasma ratio,[4]; intravenous administration,0.57
same,Geometric mean CSF/free plasma ratio,[4]; oral administration,0.48
same,CNS penetration,[5]; CSF sampling during the MAD phase,confirmed by cerebrospinal fluid sampling; also recorded: confirmed by CSF sampling
same,Dose level from which detectable in urine,[5]; MAD,2 mg
same,"C trough, GeoMean","[5]; MAD 2 mg q.d., day 1",161.13 ng/mL
same,"C trough, Median","[5]; MAD 2 mg q.d., day 1",157.0 ng/mL
same,"PTR, GeoMean","[5]; MAD 2 mg q.d., day 1",1.62
same,"PTR, Median","[5]; MAD 2 mg q.d., day 1",1.64
same,"PTR, GeoMean","[5]; MAD 2 mg q.d., day 14",1.41
same,"PTR, Median","[5]; MAD 2 mg q.d., day 14",1.40
same,"R max, GeoMean",[5]; MAD 2 mg q.d.,3.38
same,"R max, Median",[5]; MAD 2 mg q.d.,3.32
same,"R through, GeoMean",[5]; MAD 2 mg q.d.,3.87
same,"R through, Median",[5]; MAD 2 mg q.d.,4.06
same,"t 1/2_eff, Median",[5]; MAD 2 mg q.d.,54.46 h
same,"PTR, GeoMean","[5]; MAD 5 mg q.d., day 1",1.55
same,"PTR, Median","[5]; MAD 5 mg q.d., day 1",1.50
same,"PTR, GeoMean","[5]; MAD 5 mg q.d., day 14",1.35
same,"PTR, Median","[5]; MAD 5 mg q.d., day 14",1.34
same,"R max, GeoMean",[5]; MAD 5 mg q.d.,3.45
same,"R max, Median",[5]; MAD 5 mg q.d.,3.56
same,"R through, GeoMean",[5]; MAD 5 mg q.d.,3.98
same,"R through, Median",[5]; MAD 5 mg q.d.,3.79
same,"t 1/2_eff, GeoMean",[5]; MAD 5 mg q.d.,54.60 h
same,"t 1/2_eff, Median",[5]; MAD 5 mg q.d.,56.63 h
same,"PTR, Median","[5]; MAD 10 mg q.d., day 1",1.36
same,"PTR, GeoMean","[5]; MAD 10 mg q.d., day 14",1.37
same,"PTR, Median","[5]; MAD 10 mg q.d., day 14",1.37
same,"R max, GeoMean",[5]; MAD 10 mg q.d.,3.60
same,"R max, Median",[5]; MAD 10 mg q.d.,3.68
same,"R through, GeoMean",[5]; MAD 10 mg q.d.,3.79
same,"R through, Median",[5]; MAD 10 mg q.d.,3.56
same,"t 1/2_eff, GeoMean",[5]; MAD 10 mg q.d.,54.29 h
same,"t 1/2_eff, Median",[5]; MAD 10 mg q.d.,54.53 h
same,"C trough, GeoMean","[5]; MAD 15 mg q.d., day 1",1173.20 ng/mL
same,"C trough, Median","[5]; MAD 15 mg q.d., day 1",1165 ng/mL
same,"PTR, GeoMean","[5]; MAD 15 mg q.d., day 1",1.38
same,"PTR, Median","[5]; MAD 15 mg q.d., day 1",1.37
same,"C trough, GeoMean","[5]; MAD 15 mg q.d., day 11",4149.25 ng/mL
same,"C trough, Median","[5]; MAD 15 mg q.d., day 11",4140 ng/mL
same,"C trough, GeoMean","[5]; MAD 15 mg q.d., day 12",4246.79 ng/mL
same,"C trough, Median","[5]; MAD 15 mg q.d., day 12",4140 ng/mL
same,"C trough, GeoMean","[5]; MAD 15 mg q.d., day 13",4157.21 ng/mL
same,"C trough, Median","[5]; MAD 15 mg q.d., day 13",4160 ng/mL
same,"C trough, GeoMean","[5]; MAD 15 mg q.d., day 14",4377.90 ng/mL
same,"C trough, Median","[5]; MAD 15 mg q.d., day 14",4275 ng/mL
same,"PTR, GeoMean","[5]; MAD 15 mg q.d., day 14",1.35
same,"PTR, Median","[5]; MAD 15 mg q.d., day 14",1.33
same,"R max, GeoMean",[5]; MAD 15 mg q.d.,3.61
same,"R max, Median",[5]; MAD 15 mg q.d.,3.54
same,"R through, GeoMean",[5]; MAD 15 mg q.d.,3.73
same,"R through, Median",[5]; MAD 15 mg q.d.,3.81
same,"t 1/2_eff, GeoMean",[5]; MAD 15 mg q.d.,52.80 h
same,"t 1/2_eff, Median",[5]; MAD 15 mg q.d.,51.81 h
same,Dose linearity analysis using AUC τ and C max,[5]; MAD day 1 and day 14 (Table S6),indicated dose proportionality
same,Day on which steady-state was attained,"[5]; MAD, all doses administered, Helmert contrasts of trough concentrations",11 days
same,AUC,"[5]; MAD 2 mg q.d., day 1",4500 ng·h/mL
same,AUC,"[5]; MAD 2 mg q.d., day 14",16900 ng·h/mL
